≈ marks a conversion by molar mass, not a printed value. Values belong to the molecule of their own block, whether it stands above or below them. Calls of active or inactive are those of the source. The rule behind the calls is not given here.
Experiments:
NIH3T3 = experiment: Cytotoxicity against mouse NIH/3T3 cells assessed as cell viability incubated for 24 hrs by neutral red uptake based assay; conditions: NIH3T3, 24 h
In short: (§1)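 NIH3T3 or U-373-MG cells grown in DMEM with 10% FCS at 37 °C, 5% CO2; compound from DMSO stock diluted in complete medium, 4–100 μM, 24 h. Viability by Neutral Red Uptake (3 h NR loading, acetic acid/ethanol extraction, A540), normalised to % control; IC50 reported. Three experiments in six replicates, Student's t test.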

U373 MG = experiment: Cytotoxicity against human U373MG cells assessed as cell viability incubated for 24 hrs by neutral red uptake based assay; design: species or system U-373MG ATCC; in short: as §1
[1] = Retention time of compound in human liver microsomes incubated for 30 mins by HPLC analysis; type: ADME, Microsome; conditions: 0.5 h
IMR-32 [2] = experiment: Antiinflammatory activity in human IMR32 cells assessed as reduction in LPS-induced NF-kappaB-DNA binding at 0.5 and 1 uM preincubated for 24 hrs followed by LPS stimulation and measured after 30 mins by ELISA; type: functional, cell-based
In short: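 IMR 32 cells pre-treated 24 h at 0.5 and 1 μM, then challenged with 100 μg/mL LPS for 30 min; NF-κB p65 binding of nuclear extracts to the DNA consensus sequence measured. Mean ± SEM of 3 independent experiments.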

[3] = Metabolic stability in human liver microsomes assessed as half life at 5 uM incubated for 60 mins by UV-Vis spectrophotometry; type: ADME, Microsome
IMR-32 [4] = experiment: Cytotoxicity against human IMR32 cells at 0.1 to 50 uM incubated for 24 hrs by LDH release assay; type: cell-based; conditions: imr-32, 24 h
In short: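 IMR 32 cells exposed 24 h to 0.1, 0.5, 1, 5, 10 and 50 μM; LDH release expressed as percent of maximal release from Triton X-100-treated cells (100%). Samples run at least in triplicate, mean ± SD.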

[5] = Metabolic stability in rat liver microsomes assessed as intrinsic clearance at 5 uM incubated for 60 mins by UV-Vis spectrophotometry; type: ADME, Microsome; conditions: read-out: CLH
[6] = Metabolic stability in rat liver microsomes assessed as half life at 5 uM incubated for 60 mins by UV-Vis spectrophotometry; type: ADME, Microsome
[7] = Metabolic stability in human liver microsomes assessed as apparent decay constant at 5 uM incubated for 60 mins by UV-Vis spectrophotometry; type: ADME, Microsome; conditions: 1 h
[8] = Metabolic stability in rat liver microsomes assessed as apparent decay constant at 5 uM incubated for 60 mins by UV-Vis spectrophotometry; type: ADME, Microsome; conditions: 1 h
[9] = Metabolic stability in human liver microsomes assessed as intrinsic clearance at 5 uM incubated for 60 mins by UV-Vis spectrophotometry; type: ADME, Microsome; conditions: read-out: CLH
[10] = Solubility of compound in DMSO at pH 3 incubated for […] by HPLC/UV/DAD analysis; type: physicochemical
In short: (§2)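 10 mM DMSO stock diluted to 250 μM (2.5% DMSO) in 50 mM acetic acid (pH 3.0) or 50 mM PBS (pH 7.4). Shaken 24 h at 25 °C, filtered, diluted 1:2 and quantified by HPLC-UV at 254 nm against a 250 μM standard; triplicate average.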

IMR-32 [11] = experiment: Antiinflammatory activity in human IMR32 cells assessed as reduction in LPS-induced NF-kappaB-DNA binding at 0.5 and 1 uM preincubated for 24 hrs followed by LPS stimulation and measured after 30 mins by immunoblot analysis; type: functional, cell-based
[12] = Chemical stability of compound in DMSO assessed as remaining compound at pH 3 incubated for 24 hrs by HPLC/UV/DAD analysis; type: physicochemical; conditions: read-out: Stability
In short: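 Samples at 250 μM (2.5% DMSO) in 50 mM acetic acid, pH 3.0, held 24 h at 25 °C. HPLC/UV/DAD peak area at 254 nm after 24 h divided by area at T0 × 100; triplicate average.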

[13] = biological target: T1, Fatty-acid amide hydrolase 1 (Mus musculus, UniProt O08914); experiment: Inhibition of FAAH in mouse brain membranes assessed as inhibitory constant using [14C]-AEA as substrate incubated for 15 mins by scintillation counting method; type: cell membranes
T1 sequence (O08914 whole entry): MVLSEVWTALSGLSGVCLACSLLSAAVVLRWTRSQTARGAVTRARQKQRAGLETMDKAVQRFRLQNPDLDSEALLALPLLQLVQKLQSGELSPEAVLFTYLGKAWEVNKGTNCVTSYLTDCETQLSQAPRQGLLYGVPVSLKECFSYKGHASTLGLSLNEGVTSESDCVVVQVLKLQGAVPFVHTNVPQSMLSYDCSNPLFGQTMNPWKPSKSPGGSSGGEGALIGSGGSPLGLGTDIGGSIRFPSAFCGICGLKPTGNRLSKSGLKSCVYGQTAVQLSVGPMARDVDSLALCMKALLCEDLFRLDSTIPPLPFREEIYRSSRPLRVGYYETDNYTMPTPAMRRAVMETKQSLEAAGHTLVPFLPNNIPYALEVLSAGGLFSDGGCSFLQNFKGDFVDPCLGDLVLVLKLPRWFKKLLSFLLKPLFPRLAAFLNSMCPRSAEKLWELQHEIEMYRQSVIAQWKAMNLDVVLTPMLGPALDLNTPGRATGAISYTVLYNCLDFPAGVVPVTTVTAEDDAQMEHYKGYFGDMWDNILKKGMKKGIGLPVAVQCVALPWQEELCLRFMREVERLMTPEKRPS
In short: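 Mouse brain incubated with 10 μM [¹⁴C]AEA at 37 °C for 15 min, pH 9.0, compound added to the medium. Stopped with chloroform/methanol 2:1; [¹⁴C]ethanolamine released into the aqueous phase measured. Mean of at least three experiments.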

[14] = biological target: T1, Fatty-acid amide hydrolase 1; experiment: Inhibition of FAAH in mouse brain membranes using [14C]-AEA as substrate incubated for 15 mins by scintillation counting method; type: cell membranes
[15] = biological target: Voltage-gated inwardly rectifying potassium channel KCNH2 (Homo sapiens, UniProt Q12809); experiment: Inhibition of human ERG expressed in HEK293 cells […] by patch clamp assay; type: cell-based
Chain of Voltage-gated inwardly rectifying potassium channel KCNH2 (Q12809 whole entry): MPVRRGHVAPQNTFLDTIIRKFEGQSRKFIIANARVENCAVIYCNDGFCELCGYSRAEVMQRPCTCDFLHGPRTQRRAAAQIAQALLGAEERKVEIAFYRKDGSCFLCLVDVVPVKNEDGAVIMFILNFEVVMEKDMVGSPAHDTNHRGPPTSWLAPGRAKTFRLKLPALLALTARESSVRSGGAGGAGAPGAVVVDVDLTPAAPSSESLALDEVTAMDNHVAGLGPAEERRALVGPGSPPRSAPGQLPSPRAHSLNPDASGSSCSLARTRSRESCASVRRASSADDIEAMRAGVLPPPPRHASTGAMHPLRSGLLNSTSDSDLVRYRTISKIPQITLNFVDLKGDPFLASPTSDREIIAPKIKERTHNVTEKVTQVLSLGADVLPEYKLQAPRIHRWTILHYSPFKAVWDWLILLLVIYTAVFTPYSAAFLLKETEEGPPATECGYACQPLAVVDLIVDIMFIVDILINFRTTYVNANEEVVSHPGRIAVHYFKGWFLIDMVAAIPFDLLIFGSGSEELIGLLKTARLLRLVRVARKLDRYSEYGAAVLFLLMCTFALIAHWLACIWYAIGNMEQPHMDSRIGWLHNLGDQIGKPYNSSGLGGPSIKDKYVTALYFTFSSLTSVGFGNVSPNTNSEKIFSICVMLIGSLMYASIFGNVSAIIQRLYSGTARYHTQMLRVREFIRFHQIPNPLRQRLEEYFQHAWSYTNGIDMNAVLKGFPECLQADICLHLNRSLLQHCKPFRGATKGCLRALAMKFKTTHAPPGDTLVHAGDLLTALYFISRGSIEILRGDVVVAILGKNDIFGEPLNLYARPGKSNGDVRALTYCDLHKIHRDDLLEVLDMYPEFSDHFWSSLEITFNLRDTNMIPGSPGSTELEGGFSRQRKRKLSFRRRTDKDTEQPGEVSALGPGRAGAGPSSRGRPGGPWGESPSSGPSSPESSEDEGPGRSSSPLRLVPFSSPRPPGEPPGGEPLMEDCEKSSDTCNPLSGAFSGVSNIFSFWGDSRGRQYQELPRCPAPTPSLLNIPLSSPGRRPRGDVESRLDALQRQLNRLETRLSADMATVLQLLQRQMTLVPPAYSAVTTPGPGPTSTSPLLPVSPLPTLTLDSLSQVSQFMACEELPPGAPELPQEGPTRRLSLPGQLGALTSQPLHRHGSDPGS
In short: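 HEK293 cells stably expressing hERG under a tetracycline-inducible promoter (10 μg/mL tetracycline for 24, 48 or 72 h). Automated patch clamp, tail current; 0.1, 1 and 10 μM in 0.1% DMSO after 3 min vehicle, 5 min exposure. Residual current vs vehicle gives % inhibition; IC50 estimated; at least two cells.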

D(3) dopamine receptor = D(3) dopamine receptor (Homo sapiens, UniProt P35462); experiment: Displacement of [3H]-spiperone from human D3 receptor expressed in CHO cells co-expressing Galpha16 incubated for 120 mins by liquid scintillation counting method; type: cell-based
Chain of D(3) dopamine receptor (P35462 whole entry): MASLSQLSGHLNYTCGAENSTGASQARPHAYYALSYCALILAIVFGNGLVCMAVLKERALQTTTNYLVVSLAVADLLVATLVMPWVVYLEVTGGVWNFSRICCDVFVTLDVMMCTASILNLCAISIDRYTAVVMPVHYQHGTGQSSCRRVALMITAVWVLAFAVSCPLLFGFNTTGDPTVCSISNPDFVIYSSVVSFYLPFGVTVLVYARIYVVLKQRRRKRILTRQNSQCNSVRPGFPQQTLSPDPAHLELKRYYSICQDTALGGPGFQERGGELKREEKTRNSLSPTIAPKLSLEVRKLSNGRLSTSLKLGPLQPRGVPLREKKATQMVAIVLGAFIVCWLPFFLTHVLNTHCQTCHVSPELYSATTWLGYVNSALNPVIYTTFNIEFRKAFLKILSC

D(2) dopamine receptor = D(2) dopamine receptor (Homo sapiens, UniProt P14416); experiment: Displacement of [3H]-spiperone from human D2 receptor expressed in CHO cells co-expressing Galpha16 incubated for 120 mins by liquid scintillation counting method; type: cell-based
Chain of D(2) dopamine receptor (P14416 whole entry): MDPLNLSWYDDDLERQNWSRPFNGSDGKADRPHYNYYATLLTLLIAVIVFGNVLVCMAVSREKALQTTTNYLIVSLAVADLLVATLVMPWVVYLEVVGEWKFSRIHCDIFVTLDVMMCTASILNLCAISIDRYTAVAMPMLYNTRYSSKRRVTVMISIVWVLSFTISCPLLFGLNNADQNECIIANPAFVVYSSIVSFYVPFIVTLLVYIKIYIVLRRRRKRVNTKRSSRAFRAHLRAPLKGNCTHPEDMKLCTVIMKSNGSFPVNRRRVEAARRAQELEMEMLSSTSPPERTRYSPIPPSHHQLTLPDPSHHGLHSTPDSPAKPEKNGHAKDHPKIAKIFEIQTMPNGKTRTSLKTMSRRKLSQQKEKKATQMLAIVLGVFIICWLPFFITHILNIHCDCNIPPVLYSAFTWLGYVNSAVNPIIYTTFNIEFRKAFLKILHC
In short: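 Membranes from CHO cells expressing hD2 with Gα16; 2 μg protein/well, 0.08 nM [³H]-spiperone final, 23 °C for 120 min. Stopped by rapid filtration on PEI-soaked GF/B filters, bound radioactivity counted; Ki by Cheng-Prusoff; at least three experiments.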

[16] = biological target: T2, Monoglyceride lipase (Mus musculus) (UniProt O35678); experiment: Inhibition of MAGL in mouse brain assessed as release of [3H]glycerol using [3H]-2-OG as substrate incubated for 30 mins by scintillation counting method; type: tissue-based
T2 sequence (whole entry): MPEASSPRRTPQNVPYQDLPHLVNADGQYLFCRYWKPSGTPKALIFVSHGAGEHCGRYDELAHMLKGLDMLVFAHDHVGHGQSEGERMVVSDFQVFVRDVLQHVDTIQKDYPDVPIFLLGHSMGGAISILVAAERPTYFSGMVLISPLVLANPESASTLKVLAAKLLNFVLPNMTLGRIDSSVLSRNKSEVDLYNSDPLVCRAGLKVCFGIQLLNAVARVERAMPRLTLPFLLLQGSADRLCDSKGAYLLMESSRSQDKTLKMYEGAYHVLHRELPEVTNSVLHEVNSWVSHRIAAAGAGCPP
In short: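 Mouse brain homogenised in 50 mM sodium phosphate pH 8.0 with 0.32 M sucrose, spun sequentially up to 100,000×g. Final supernatant incubated with 10 μM [³H]2-OG at 37 °C for 30 min; stopped with chloroform/methanol and aqueous [³H]glycerol scintillation-counted.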

[17] = Solubility of compound in DMSO at pH 7.4 incubated for […] by HPLC/UV/DAD analysis; type: physicochemical; in short: as §2
[18] = biological target: Cannabinoid receptor 1 (Mus musculus) (UniProt P47746); experiment: Displacement of [3H]CP55, 940 from mouse brain membrane CB1 receptor
Chain of Cannabinoid receptor 1 (Mus musculus) (P47746 whole entry): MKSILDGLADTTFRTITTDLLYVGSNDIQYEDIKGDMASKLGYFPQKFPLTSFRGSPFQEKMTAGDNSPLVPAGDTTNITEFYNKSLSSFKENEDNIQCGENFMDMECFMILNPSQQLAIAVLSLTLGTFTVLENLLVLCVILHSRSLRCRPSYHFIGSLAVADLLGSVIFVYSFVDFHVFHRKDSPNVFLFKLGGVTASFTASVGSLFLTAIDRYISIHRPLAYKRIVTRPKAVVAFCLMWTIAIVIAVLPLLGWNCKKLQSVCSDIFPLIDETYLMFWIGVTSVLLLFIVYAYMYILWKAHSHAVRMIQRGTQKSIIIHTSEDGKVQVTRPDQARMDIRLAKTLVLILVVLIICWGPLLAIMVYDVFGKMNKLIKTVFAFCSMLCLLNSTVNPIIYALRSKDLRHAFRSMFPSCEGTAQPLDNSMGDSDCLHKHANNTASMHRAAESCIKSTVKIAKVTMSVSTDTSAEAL
In short: (§3)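 Mouse brain membrane fraction (18000×g pellet) in 50 mM Tris-HCl, 2 mM Tris-EDTA, 3 mM MgCl2, pH 7.4. Rapid filtration binding with the agonist [³H]CP55,940; nonspecific binding defined with 1 μM unlabelled agonist; compound added directly to the incubation.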

[19] = biological target: Cannabinoid receptor 2 (Mus musculus) (UniProt P47936); experiment: Displacement of [3H]CP55, 940 from mouse brain membrane CB2 receptor; in short: as §3
Chain of Cannabinoid receptor 2 (Mus musculus) (P47936 whole entry): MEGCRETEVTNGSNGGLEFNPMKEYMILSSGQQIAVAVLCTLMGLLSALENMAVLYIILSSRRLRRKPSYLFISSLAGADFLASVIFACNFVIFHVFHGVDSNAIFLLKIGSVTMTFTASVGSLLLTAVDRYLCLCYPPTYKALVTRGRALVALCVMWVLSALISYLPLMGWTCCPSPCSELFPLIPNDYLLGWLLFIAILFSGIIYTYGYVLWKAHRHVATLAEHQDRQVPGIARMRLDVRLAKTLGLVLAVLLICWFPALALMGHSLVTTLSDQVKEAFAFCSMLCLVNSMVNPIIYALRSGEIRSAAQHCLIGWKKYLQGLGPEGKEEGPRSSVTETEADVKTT

[20] = Mutagenicity in Salmonella typhimurium TA98 assessed as number of revertants in presence of liver S9 fraction at 5 to 230 uM incubated for 2 days by AMES test; type: toxicity, subcellular; conditions: salmonella enterica subsp. enterica serovar typhimurium, s9, 48 h
[21] = Mutagenicity in Salmonella typhimurium TA98 assessed as number of revertants at 5 to 230 uM incubated for 2 days by AMES test; type: toxicity; conditions: salmonella enterica subsp. enterica serovar typhimurium, 48 h
[22] = Mutagenicity in Salmonella typhimurium TA100 assessed as number of revertants in presence of liver S9 fraction at 5 to 230 uM incubated for 2 days by AMES test; type: toxicity, subcellular; conditions: salmonella enterica subsp. enterica serovar typhimurium, s9, 48 h
[23] = Mutagenicity in Salmonella typhimurium TA100 assessed as number of revertants at 5 to 230 uM incubated for 2 days by AMES test; type: toxicity; conditions: salmonella enterica subsp. enterica serovar typhimurium, 48 h

Compound: NC(=O)c1ccn(-c2cccc(OC(=O)NCCCCCCc3ccccc3)c2)c1
IC50 (NIH3T3): 75000 nM
IC50 (U373 MG): 50000 nM
Retention_time [1]: 13.72 min
Activity (IMR-32 [2]): Active
half-life at 5 µM [3]: 27.8 min
Activity (IMR-32 [4]): Non-Toxic
microsomal CLint at 5 µM [5]: 23.4 µL/min/mg
half-life at 5 µM [6]: 50.3 min
K [7]: 0.02496 ×10⁻¹ /min
K [8]: 0.01379 ×10⁻¹ /min
microsomal CLint at 5 µM [9]: 41.6 µL/min/mg
solubility [10]: 465 µM (≈ 189 µg/mL)
Activity (IMR-32 [11]): Active
remaining at 24 h [12]: 92.1%

Compound: Cc1cc(C(N)=O)c(-c2cccc(OC(=O)NCCCN3CCN(c4ccccc4)CC3)c2)o1
Ki [13]: 16 nM
IC50 [14]: 62 nM
IC50 [15]: 1100 nM
Ki (D(3) dopamine receptor): 19 nM
Ki (D(2) dopamine receptor): 29 nM

Compound: Cc1cc(C(N)=O)c(-c2cccc(OC(=O)NCCN3CCN(c4ccccc4)CC3)c2)n1C
Ki [13]: 46 nM
IC50 [14]: 175 nM

Compound: NC(=O)c1cn(-c2cccc(OC(=O)NCCN3CCN(c4ccccc4)CC3)c2)nn1
Ki [13]: 194 nM
IC50 [14]: 757 nM

Compound: Cn1c(C(N)=O)ccc1-c1cccc(OC(=O)NCCN2CCN(c3ccccc3)CC2)c1
Ki [13]: 203 nM
IC50 [14]: 791 nM
IC50 [15]: 6400 nM
Ki (D(3) dopamine receptor): 76 nM
Ki (D(2) dopamine receptor): 56 nM

Compound: Cc1cc(C(N)=O)c(-c2cccc(OC(=O)NCCN3CCN(c4ccccc4)CC3)c2)[nH]1
Ki [13]: 50 nM
IC50 [14]: 195 nM

Ki [13]: 420 nM
IC50 [14]: 1600 nM
Compound: NC(=O)c1ccn(-c2cccc(NC(=O)NCCN3CCN(c4ccccc4)CC3)c2)c1

Compound: Cc1cc(C(N)=O)c(-c2cccc(OC(=O)NCCN3CCN(c4ccccc4)CC3)c2)s1
Ki [13]: 6.88 nM
IC50 [14]: 26 nM
IC50 [15]: 280 nM
Ki (D(3) dopamine receptor): 148 nM
Ki (D(2) dopamine receptor): 214 nM

Compound: NC(=O)c1ccn(-c2cccc(OC(=O)NCCCN3CCN(c4ccccc4)CC3)c2)c1
Ki [13]: 25 nM
IC50 [14]: 94 nM
IC50 [15]: 3500 nM
Ki (D(3) dopamine receptor): 34 nM
Ki (D(2) dopamine receptor): 66 nM

Compound: Cc1cc(C(N)=O)c(-c2cccc(OC(=O)NCCN3CCN(c4ccccc4)CC3)c2)o1
IC50 (NIH3T3): 68000 nM
Ki [13]: 0.23 nM
IC50 (U373 MG): 23000 nM
Retention_time [1]: 9.004 min
inhibition [16]: inactive
Activity (IMR-32 [2]): Active
IC50 [14]: 0.89 nM
half-life at 5 µM [3]: 24.4 min
Activity (IMR-32 [4]): Non-Toxic
microsomal CLint at 5 µM [5]: 59.2 µL/min/mg
IC50 [15]: < 100 nM
pIC50 ([15]; hek293): > 7
Ki (D(3) dopamine receptor): 105 nM
half-life at 5 µM [6]: 19.9 min
K [7]: 0.02842 ×10⁻¹ /min
solubility [17]: 2 µM (≈ 0.897 µg/mL)
inhibition [18]: inactive
Ki (D(2) dopamine receptor): 138 nM
K [8]: 0.03482 ×10⁻¹ /min
microsomal CLint at 5 µM [9]: 47.4 µL/min/mg
solubility [10]: 991 µM (≈ 444 µg/mL)
inhibition [19]: inactive
Activity (IMR-32 [11]): Active
remaining at 24 h [12]: 99.9%

Compound: NC(=O)c1ccn(-c2cccc(OC(=O)NCCN3CCN(c4ccccc4)CC3)c2)c1
IC50 (NIH3T3): 5000 nM
Ki [13]: 16 nM
inhibition [16]: inactive
IC50 [14]: 58 nM
Activity [20]: Non-Toxic
Activity [21]: Non-Toxic
IC50 [15]: 5300 nM
Ki (D(3) dopamine receptor): 105 nM
inhibition [18]: inactive
Activity [22]: Non-Toxic
Ki (D(2) dopamine receptor): 186 nM
Activity [23]: Non-Toxic
inhibition [19]: inactive

From ChEMBL document CHEMBL4406846, “Development of novel multipotent compounds modulating endocannabinoid and dopaminergic systems” (Eur J Med Chem, 2019)
